Hits are enriched below; roughly 1.8% of the tested compounds scored in any of these assays.
Runt-SMMHC FRET: inhibitors of human RUNX1 Runt domain binding to CBFb-SMMHC. Q01196+Q13951. Cerulean-Runt/Venus-CBFb-SMMHC FRET ratio 530/480, 1 h. inhibition, % at 20 µM. actives 0.74% (n = 220,000). AID 1434;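 active = mean inhibition across duplicate retests at 20 µM reaching about 50%, limit read from the data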;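 also: inhibitors lower the FRET ratio by blocking Runt binding to CBFb-SMMHC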
Hck-Nef inh: human Hck-Nef kinase inhibition | actives 0.68% (n = 220,000) | inhibition, % at 20 µM | Recombinant Hck-YEEI plus Nef, Z-Lyte FRET kinase assay | P08631;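 active = Hck-Nef kinase inhibition above about 50%, limit read from the data; inactive = inhibition below that limit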
RanGTP-Impb inh: disruptors of Ran-importin-beta complex formation – biochemical, FRET, CFP-Ran, YFP-importin-beta, homogeneous, primary screen; cell-free CFP-Ran/YFP-importin-beta FRET ratio; actives 1.1% (n = 300,000); inhibition, % (test concentration not listed);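 active = more than half of the replicate wells show a fall in the fluorescence ratio signal beyond about 16%, limit read from the data, passing the limit was not always enough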
Runt-CBFb FRET: Runt domain-CBFb interaction inhibition; Q01196+Q13951; Cerulean-Runt/Venus-CBFb FRET ratio 530/480, 1 h; inhibition, % at 20 µM; actives 0.46% (n = 220,000);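 active = inhibition over about 50% at 20 µM in the single-dose screen, limit read from the data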
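Measured by: fluorescence energy transfer, 422 nm excitation, 530/480 nm emission; test system: Cerulean-tagged RUNX1 Runt domain (FRET donor) fusion protein; buffer or medium: Tris pH 7.5 buffer with BSA; compound: one dose, 20 µM compound, 1% DMSO; times: two 1 h room-temperature incubations shielded from light; benchmarks: unlabeled CBFb 5 µM, positive control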
A number is an active result; i = inactive; ? = inconclusive; nt = no result shown.

SMILES	Runt-SMMHC FRET	Hck-Nef inh	RanGTP-Impb inh	Runt-CBFb FRET
COc1nc(N=C(N)N)nc2ccc(C)cc12	i	i	i	i
CC(Nc1cccc(F)c1)C(=O)Nc1ccc(S(N)(=O)=O)cc1 (stereo unspecified)	i	i	i	i
CCc1nnc(N2C(=O)c3ccccc3C2(O)c2ccccc2)s1 (stereo unspecified)	i	i	i	i
CCOC(=O)C1(Cc2cccc(OC)c2)CCN(Cc2cnc(SC)nc2)CC1	i	i	68	i
COc1ccccc1CN1CC(C(=O)NCCc2ncccc2C)CCC1=O (stereo unspecified)	nt	nt	i	nt
CC(=O)Nc1ccc(S(=O)(=O)Nc2nc3ccccc3nc2Nc2ccccc2)cc1	i	i	i	i
CCOC(=O)c1cc2ccc(OC(=O)c3ccco3)cc2oc1=O	61.6	136.2	182.2	i
Cn1c2ccccc2c(=O)c2ccc(C#Cc3ccccn3)cc21	nt	nt	97	nt
COc1ccccc1OCC(=O)Nc1ccc(S(=O)(=O)N2CCCC2)cc1	nt	nt	i	nt
CCN(CC)c1ccc(/C=C(/C#N)C(=O)NCc2ccccc2)o1	i	i	55	i
Cc1cccc(NCN2C(=O)c3ccncc3C2=O)n1	i	i	19	i
C=C(C)CNC(=S)Nc1sc2c(c1C(=O)OCC)CC(C)(C)OC2	i	i	i	i
CC(=O)N1CC=C2C(C#N)=C(N)C(C#N)(C#N)C(CCc3ccccc3)C2C1 (stereo unspecified)	i	i	i	i
COc1ccc(Cl)cc1NC(=O)C1Cc2cc(S(=O)(=O)N3CCCC3)ccc2N1C(C)=O (stereo unspecified)	nt	nt	i	nt
c1ccc(N2CCN(c3nc4ccccc4n4nnnc34)CC2)cc1	i	i	44	i
O=C(CCN1CCC(c2ccc(Cl)s2)=N1)c1ccc(Cl)s1	i	i	16.4	i
Cc1nc2nc(-c3ccc(Cl)cc3)cn2nc1C	57.2	i	78.2	61.3
CCc1cc(=O)oc2cc(C)cc(OCC(=O)NC(Cc3ccc(Cl)cc3)C(=O)O)c12 (stereo unspecified)	nt	nt	i	nt
CC(=O)N(c1ccc2oc(=O)sc2c1)S(=O)(=O)c1ccc(C(=O)O)cc1	nt	nt	i	nt
Cc1ccc(-c2cc3nc(C)cc(NCc4ccco4)n3n2)cc1	i	i	38	i
COc1ccc(/C=N\NC(=O)c2cc(O)c(O)c(O)c2)cc1COc1ccc(C(=O)OCC(C)C)cc1	nt	nt	i	nt
COc1ccc(CNC(=O)C(C#N)c2nc3ccccc3nc2N2CCCC2)cc1 (stereo unspecified)	i	i	?	i
COc1ccccc1C(=O)N/C(=C/c1ccc(Br)cc1)C(=O)N1CCCC1	i	i	i	i
CCCCNC(=O)c1cc2c(=O)n3cccc(C)c3nc2n(CCN2CCOCC2)c1=N	61.6	i	149.7	99.9
CCOc1ccc(C(C)C)cc1S(=O)(=O)N1CCN(C(=O)c2ccco2)CC1	nt	nt	i	nt
SMILES	Runt-SMMHC FRET	Hck-Nef inh	RanGTP-Impb inh	Runt-CBFb FRET
Cc1c(Nc2c3c(c(C#N)c4nc5ccccc5n24)CCC3)c(=O)n(-c2ccccc2)n1C	i	i	nt	i
Cc1ccc2nc3c(cc(C(=O)NCCc4ccccc4)c(=N)n3CCN3CCOCC3)c(=O)n2c1	nt	nt	158.8	nt
Cc1oc(/N=C/c2ccc(O)cc2O)c(C#N)c1C	90.0	i	81.7	78.3
CC(C)C(=O)OC/C(O)=C(\C#N)c1nc2ccccc2[nH]1	i	i	15	i
COCCCNC(=O)/C(C#N)=C/c1c(N2CCN(C)CC2)nc2ccccn2c1=O	nt	nt	87	nt
CC1CCN(Cc2cc(=O)oc3cc(O)c(Cl)cc23)CC1	nt	nt	118	nt
CCN1C=C(C(=O)OC)C(c2cccc(OC)c2OC)C(C(=O)OC)=C1	85.9	84.7	125.9	i
CN1/C(=C/C(=O)c2cccs2)Sc2ccccc21	83	i	i	i
Cc1cc(C)c(C)c(S(=O)(=O)Nc2ccccc2C(=O)NCCCN2CCOCC2)c1C	i	i	i	i
CN1CCN(c2nc3ccccc3nc2C(C#N)S(=O)(=O)c2ccccc2)CC1 (stereo unspecified)	i	i	64.3	i
N#C/C(=C\c1c(N(Cc2ccccc2)Cc2ccccc2)nc2ccccn2c1=O)C(N)=O	i	i	i	i
O=C(Nc1ccc(-c2nc3ccccc3[nH]2)cc1)c1ccc2c(c1)OCO2	i	i	i	i
C=CCn1c(N)c(C(=O)Nc2cccc(C)c2)c2nc3ccccc3nc21	i	i	22	i
O=c1c2c(nc3nc(NCc4ccccc4Cl)[nH]n13)CCC2	i	i	i	i
